Source: PubChem BioAssay (Johns Hopkins Ion Channel Center)
The list is not random: actives were taken first. Their share in the collection is about 3.5%.
RGS4 act – potentiators or activators of RGS4; HEK293 M3R/inducible RGS4, carbachol calcium flux Fluo4; stronger effect = lower value; actives 0.92% (n = 310,000); B-score at 10 µM;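 active means B-score of the integrated calcium signal more than 4 SD below the library mean, with starting fluorescence not abnormally high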;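 further: negative B-score means reduced calcium response which marks RGS4 activation or potentiation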
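Detection: kinetic calcium fluorescence imaging with Fluo4-AM dye, 2 µM / Material: HEK293 cells with stable M3R and inducible RGS4 / Schedule: recording 10 s baseline at 1 Hz, 100 s post-agonist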
RGS4 inh – inhibitors of human RGS4; P49798; actives 0.45% (n = 310,000); HEK293 M3R/RGS4 inducible, Fluo-4 calcium flux; stronger effect = higher value; triggered by carbachol at its EC20; B-score at 10 µM;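 active means B-score, a plate-corrected calcium signal, over three deviations above library mean, with baseline fluorescence within five deviations of library mean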;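 further: RGS4 expression induced by doxycycline in cells with stable M3 receptor; B-score is computed from the integrated fluorescence ratio over baseline after carbachol; higher B-score means a larger calcium signal and so more RGS4 inhibition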
Target sequence (P49798 whole entry, looked up): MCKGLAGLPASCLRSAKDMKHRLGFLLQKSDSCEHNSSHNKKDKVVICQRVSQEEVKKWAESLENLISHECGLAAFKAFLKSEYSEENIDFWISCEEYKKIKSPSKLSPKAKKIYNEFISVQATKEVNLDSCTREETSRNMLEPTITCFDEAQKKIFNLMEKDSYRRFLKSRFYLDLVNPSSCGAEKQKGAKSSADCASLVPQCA
MrgX1 agonist – agonists of human MrgX1 receptor; B-score at 10 µM; actives 0.44% (n = 310,000); MrgX1-HEK293 cells, Fluo-4 calcium fluorescence, agonist mode; stronger effect = higher value;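 active means calcium response B-score plate-corrected fluorescence ratio at least 3 library SD, with starting fluorescence B-score inside 5 SD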
Target sequence (Q96LB2 whole entry, looked up): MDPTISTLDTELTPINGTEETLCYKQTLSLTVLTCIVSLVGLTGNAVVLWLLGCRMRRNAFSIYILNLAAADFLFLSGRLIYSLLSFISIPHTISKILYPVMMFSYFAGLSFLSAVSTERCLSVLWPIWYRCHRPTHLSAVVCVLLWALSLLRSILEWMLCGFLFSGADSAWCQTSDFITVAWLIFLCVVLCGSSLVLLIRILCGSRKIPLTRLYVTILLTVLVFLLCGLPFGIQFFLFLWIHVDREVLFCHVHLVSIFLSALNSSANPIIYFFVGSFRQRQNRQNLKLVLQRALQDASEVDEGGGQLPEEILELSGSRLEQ
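Material: MrgX1-expressing HEK293 cells / Dosing: compound as first of three additions / Incubation: overnight seeding, then 1 h dark dye loading / Signal: Fluo-4 NW calcium fluorescence / Evaluation: B-scored fluorescence response ratio / Benchmarks: positive and negative control wells on each plate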
MrgX1 PAM – allosterically activates human MrgX1 receptor signaling; Q96LB2; MrgX1-HEK293, Fluo-4 calcium flux, FDSS; stronger effect = higher value; B-score at 10 µM; actives 0.63% (n = 310,000); AID 588675;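 active means plate-corrected calcium response at least 3 library SD above typical, normal starting fluorescence, not activating the receptor alone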;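 further: compound read alongside a low EC10 to EC30 dose of BAM8-22 agonist; peak minus trough fluorescence over baseline measured at the second addition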
MrgX1 antagonist – antagonists of human MrgX1 receptor; Q96LB2; MRGX1-HEK293 calcium flux, Fluo-4, BAM8-22 antagonism; stronger effect = lower value; B-score at 10 µM; actives 1.3% (n = 310,000);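 active means calcium-response B-score plate-corrected more than 3 library SD below zero, starting fluorescence within 5 deviations, no agonist response on first addition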;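 further: peak minus trough fluorescence over baseline after final BAM8-22 challenge near maximal dose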
Hits are given with their value; 0 = inactive; - = not tested or not shown.

SMILES	RGS4 act	RGS4 inh	MrgX1 agonist	MrgX1 PAM	MrgX1 antagonist
N#C/C(=C/c1ccc(N2CCCCC2)o1)C(=O)Nc1ccc(Cl)cc1	0	0	0	0	-7.8
O=c1c(/C=N\NS(=O)(=O)c2ccccc2)coc2ccc(Cl)cc12	0	0	0	0	0
CC(C)CN(C(=O)c1ccc(S(=O)(=O)N2CCOCC2)cc1)C1CCS(=O)(=O)C1 (stereo not drawn)	0	0	0	0	0
O=C(c1ccco1)N(CCC(c1ccccc1)c1ccco1)Cc1ccco1 (stereo not drawn)	0	0	0	0	-6.4
CCN(c1ccccc1)S(=O)(=O)c1ccc2c(c1)C(C)(C)C(=O)N2C	0	0	0	0	0
CC(=O)NCCC1CCN(C(=O)C2CCC(=O)N(C3CCCC3)C2)CC1 (stereo not drawn)	0	0	0	0	0
O=C(CNCc1cccnc1)Nc1cc(C(F)(F)F)ccc1N1CCOCC1	0	0	0	0	0
Cc1cccc(C(=O)NC(C(=O)Nc2ccccc2N2CCOCC2)C(C)C)c1 (stereo not drawn)	0	0	0	0	0
Cc1cc(NCCN2CCOCC2)n2c(nc3ccccc32)c1C#N	0	0	0	0	0
CC(=O)Nc1nc(C)c(-c2csc(Nc3cccc(C(C)=O)c3)n2)s1	-7.5	0	0	0	0
COCc1c(C#N)c(NCCc2ccc(F)cc2)nc(C)c1[N+](=O)[O-]	0	0	0	0	0
CCCN(CCC)CCNC(=O)c1cc2c(-c3ccc(Cl)cc3)nn(C)c2s1	-7.2	0	0	0	0
COc1cc(-c2nc(C(=O)NCC3CCCO3)cc3c2[nH]c2ccccc23)cc(OC)c1OC (stereo not drawn)	0	0	0	0	0
COc1ccc(CCC(=O)N(C)CC(=O)Nc2ccc(N3CCOCC3)cc2)cc1	0	0	0	11	0
C#CCOCCOCCOCCNc1nc(N2CCN(C(=O)CCCCCCCCCCNC(=O)[C@H]([C@@H](C)CC)n3cc(CCCCN=C(N)N)nn3)CC2)nc(N2CCN(C(=O)CCCCCCCCCCNC(=O)[C@H](CCCCN)n3cc(C[C@@H](C)CC)nn3)CC2)n1	-	-	61	0	0
COc1ccc(C2=NC(C)(C)Cc3cc(OC)c(OC)cc32)cc1	0	0	0	0	0
Cc1ccc(Cl)cc1N1CCN(C(=O)CSc2nnc3n2C(C)(C)Cc2ccccc2-3)CC1	-7	0	0	0	-9.5
CC(=O)Nc1ccc(S(=O)(=O)N2CCC(c3nc4ccc(C)cc4[nH]3)CC2)cc1	0	0	0	0	0
COc1ccc(/C(N)=N/OC(=O)c2cccs2)cc1	0	0	0	0	0
O=C(Cc1cccs1)NNC(=S)NCc1ccco1	-8.2	0	0	0	0
Cc1cc(C)c2cc(C(=O)N3CCN(c4ncccc4C(F)(F)F)CC3)[nH]c2c1	0	0	0	0	0
CCOC(=O)SC1=N/C(=C\c2ccc(N(C)C)cc2)C(=O)S1	0	0	0	7.8	0
CCOc1ccc(/C=N/NC(=O)CNC(=O)c2ccc(S(=O)(=O)N3CCOCC3)cc2)cc1	0	0	0	0	0
CN(C)[C@@H]1CCC[C@@H]1OC(=O)C(c1ccccc1)c1ccccc1	-7	0	0	0	0
CN(C)c1ccc2c3c(ccc(N(C)C)c13)C(=O)OC2	0	0	0	0	0
SMILES	RGS4 act	RGS4 inh	MrgX1 agonist	MrgX1 PAM	MrgX1 antagonist
Cc1ccc2c(c1)N(C(=O)CCC(=O)NC1CCN(Cc3ccccc3)CC1)CC(C)O2 (stereo not drawn)	0	0	0	0	0
CCOC(=O)C(=Cc1c[nH]c2ccc(S(=O)(=O)N(C)C)cc12)C(=O)OCC	0	0	0	6.7	0
CC(C)(C)c1ccc(C(=O)c2cn[nH]c2-c2ccccc2O)cc1	0	0	0	0	0
O=C(NCCc1ccccc1)NC(Cc1ccccc1)C(=O)O (stereo not drawn)	0	0	0	0	0
Cc1ccc(-c2nc3cnccn3c2Nc2ccc3c(c2)OCO3)o1	0	0	0	0	0
CC(=O)OCCN1C(=O)c2ccc(-c3nc4ccccc4c(=O)o3)cc2C1=O	0	0	0	0	0
C=CCc1cccc2cc(C(=O)Nc3cccc(C(=O)O)c3)c(=O)oc12	0	0	0	7.6	0
c1ccc(Nc2nc(N3CCCC3)nc(N3CCCC3)n2)cc1	0	0	0	0	0
Cc1ccc(NNC(=O)c2ccno2)cc1Cl	0	0	0	0	0
Cc1cccc(N(C(=O)c2snc(C(N)=O)c2N)C(C(=O)NCC2CCCO2)c2cccs2)c1 (stereo not drawn)	0	0	0	0	-4.73
CCN(CC)C(CNC(=O)c1cc(=O)[nH]c2ccccc12)c1ccccc1Cl (stereo not drawn)	-7.5	0	0	0	0
Cc1cc(C(=O)CCl)c(C)n1-c1c(C)n(C)n(-c2ccccc2)c1=O	0	0	0	0	0
N=C1/C(=C\c2ccc(-c3cc(Cl)cc(Cl)c3)o2)C(=O)N=C2SC=C(c3ccccc3)N12	0	0	0	0	0
COc1ccc(NC(=O)c2cc(-c3cccc(OC)c3)on2)cc1	0	0	0	0	0
COc1ccc(CN(C(=O)CSc2nnc(-c3ccccc3F)o2)c2ccc(F)cc2)cc1	-7.8	0	0	0	0
CCCCS(=O)(=O)/C=C\C=C/S(=O)(=O)CCCC	0	0	33	0	0
O=C(N/N=C/c1ccc(OC(F)F)cc1)c1cc[n+]([O-])cc1	0	0	0	0	-6
Cc1cc(N)n2ncc(-c3ccc(F)cc3)c2n1	0	0	0	0	0
O=C(c1ccco1)N1N=C(c2cccs2)CC1c1cc([N+](=O)[O-])ccc1O (stereo not drawn)	0	0	0	7.1	0
Cc1ccccc1OCCNc1cc(N2CCNCC2)ccc1[N+](=O)[O-]	0	5.1	27	0	0
CCOc1ccccc1C(=O)Nc1cccc(-c2nnc(-c3ccccc3)o2)c1	-7.2	0	0	0	0
CCOc1ccc(S(=O)(=O)NCc2cccnc2)cc1C(C)C	0	0	0	0	0
Cc1ccc(C(C)(O)CS(=O)(=O)Cc2ccccc2Cl)cc1 (stereo not drawn)	0	0	0	0	0
Cc1ccccc1N=C(NOCc1ccc(Cl)cc1Cl)c1nonc1N	-7.3	0	0	0	0
O=C1CCCCC1C(Nc1ccc(Br)cc1)c1ccccc1 (stereo not drawn)	-7.53	0	0	0	0
CCN(CC)Cc1cc2[nH]c3c4ccc(Cl)cc4ncc3c2cc1OC	0	0	-	-	-
CCCCCCCC(=O)NNC(=O)c1ccc([N+](=O)[O-])cc1	0	0	0	7	0
CSc1ccccc1OCc1cc(C(=O)NCCN2CCCC(O)C2)no1 (stereo not drawn)	0	0	0	0	0
C/C(Cl)=C/CSc1nn2c(=O)c3ccccc3nc2s1	0	0	0	7.8	0
COc1cc(CNc2ccc(C(=O)O)cc2)cc(Br)c1OCC(=O)NC(C)(C)C	0	0	0	0	-5.3
